In ChEMBL document CHEMBL1126149, “Centrally acting alpha 1-adrenoceptor agonists based on hexahydronaphth[2,3-b]-1,4-oxazines and octahydrobenzo[g]quinolines” (1992):

What was measured:
[1] = biological target: T1, Adrenergic receptor alpha-1 (Homo sapiens) (UniProt P35348+P25100+P35368); test: alpha-1-adrenergic activity by measuring their potency in rabbit ear artery based on noradrenaline; type: functional, tissue-based; conditions: Oryctolagus cuniculus, target entry is the homologue from another species
In short: (§1)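 Isolated rabbit ear artery segment, circular smooth muscle tension measured isometrically; cocaine blocks neuronal uptake, rauwolscine blocks α2-receptors. Cumulative noradrenaline curve (10^-10–10^-5 M) sets the maximum, then after washout a cumulative curve for the test drug. pD2 = −log molar concentration giving 50% of NA maximum; efficacy = drug maximum relative to NA. n = 3-5.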

[2] = biological target: T1, Adrenergic receptor alpha-1 (Homo sapiens); test: Alpha-1-adrenergic activity as efficacy in rabbit ear artery relative to noradrenaline; type: functional, tissue-based; conditions: Oryctolagus cuniculus, target entry is the homologue from another species; in short: as §1
Rattus norvegicus [3] = species on record: Rattus norvegicus; test: Alpha-1/alpha-2-agonistic activity by measuring their efficacy in pithed rat based on noradrenaline; type: functional
In short: (§2)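 Pithed rats with jugular vein catheter for iv dosing and carotid catheter for arterial pressure, about 15 min equilibration. Single increasing iv doses are given and the rise in diastolic pressure is read to build a dose-response curve. pD2 is taken from that curve; efficacy is relative to noradrenaline. n = 3.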

Rattus norvegicus [4] = species on record: Rattus norvegicus; test: Change in blood pressure was reported in pithed rat; type: functional; in short: as §2
Rattus norvegicus [5] = species on record: Rattus norvegicus; test: alpha-1/alpha-2-agonistic activity by measuring their potency in pithed rat based on noradrenaline; type: functional; in short: as §2
[6] = biological target: T1, Adrenergic receptor alpha-1 (Homo sapiens); test: alpha-1-adrenergic activity by measuring their efficacy in rabbit ear artery based on noradrenaline; type: functional, tissue-based; conditions: Oryctolagus cuniculus, target entry is the homologue from another species; in short: as §1
[7] = biological target: T1, Adrenergic receptor alpha-1 (Homo sapiens); conditions: Oryctolagus cuniculus; Artery
[8] = biological target: T1, Adrenergic receptor alpha-1 (Homo sapiens); conditions: Oryctolagus cuniculus; Artery; remark: listed apart in the source
[9] = biological target: T1, Adrenergic receptor alpha-1 (Homo sapiens); test: Alpha-1-adrenergic activity as potency in rabbit ear artery compared to noradrenaline; type: functional, tissue-based; conditions: Oryctolagus cuniculus, target entry is the homologue from another species; in short: as §1
Rattus norvegicus [10] = species on record: Rattus norvegicus; test: Alpha-1/Alpha-2-agonistic activity by measuring their efficacy in pithed rat based on noradrenaline; type: functional; in short: as §2
Rattus norvegicus [11] = species on record: Rattus norvegicus; test: Alpha-1/Alpha-2-agonistic activity by measuring their potency in pithed rat based on noradrenaline; type: functional; in short: as §2
Rattus norvegicus [12] = species on record: Rattus norvegicus; test: Alpha-1/alpha-2-agonistic activity by measuring their potency in pithed rat based on noradrenaline; type: functional; in short: as §2
Rattus norvegicus [13] = species on record: Rattus norvegicus; test: alpha-1/alpha-2-agonistic activity by measuring their efficacy in pithed rat based on noradrenaline; type: functional; in short: as §2

SMILES | E [2] | Increase in blood pressure (P/R) (Rattus norvegicus [4]) | pD2 [9] | E (Rattus norvegicus [10]) | pD2 (Rattus norvegicus [11]) | further results
COc1ccc([N+](=O)[O-])c2c1CC1C(C2)OCCN1C (centres undefined) | 85 | -22% |  |  |  | pD2 [1]: 5.45; E (Rattus norvegicus [3]): 17; pD2 (Rattus norvegicus [5]): 6
COc1ccc(SC)c2c1C[C@H]1[C@@H](C2)OCCN1C (stereo in doubt; 14) [listing 1 of 2 here] |  |  |  |  |  | pD2 [1]: 7.5; E [6]: 110
NC[C@H](O)c1ccc(O)c(O)c1 |  |  |  |  |  | PD2 [7]: 7.7; E [8]: 100
CCN1CC(C)OC2Cc3c(SC)ccc(OC)c3CC21 (centres undefined) | 93 | -34% | 6.47 | 29 | 6.45 | 
CCC1CN(C)C2Cc3c(OC)ccc(SC)c3CC2O1 (centres undefined) | 42 | 0% | 5.35 | 20 | 6.1 | 
CCSc1ccc(OC)c2c1CC1OCCN(C)C1C2 (centres undefined) | 95 | -80% |  |  |  | pD2 [1]: 8.2; E (Rattus norvegicus [3]): 86; pD2 (Rattus norvegicus [5]): 6.48
CCSc1ccc(OC)c2c1CC1CCCN(C)C1C2 (stereo in doubt; 31) [listing 1 of 2 here] |  | -93% |  | 80 | 6.68 | 
CCCN1CCOC2Cc3c(SC)ccc(OC)c3CC21 (centres undefined) | 98 | -76% | 6.78 | 38 | 6.18 | 
CCSc1ccc(OC)c2c1CC1CCCN(C)C1C2 (stereo in doubt) [listing 1 of 2 here] |  |  | < 4 |  |  | 
COc1ccc(Cl)c2c1CC1C(C2)OCCN1C (centres undefined) | 89 | -5% | 5.97 | 40 |  | pD2 (Rattus norvegicus [12]): 5.89
COc1ccc(SC)c2c1CC1C(CCCN1C)C2 (stereo in doubt; cis) [listing 1 of 2 here] |  |  |  |  | <4 | 
CCSc1ccc(OC)c2c1CC1CCCN(C)C1C2 (stereo in doubt) [listing 2 of 2 here] |  | -25% |  | 18 | 6.12 | 
COc1ccc(SC)c2c1C[C@@H](N)CC2 | 98 | -94% | 7.48 | 73 | 7.92 | 
COc1ccc(SC)c2c1CC1C(CCCN1C)C2 (stereo in doubt; 33) [listing 1 of 2 here] | 109 |  | 8.4 |  |  | 
COc1ccc(SC)c2c1C[C@H]1[C@@H](C2)OCCN1C (stereo in doubt; 15) [listing 1 of 2 here] | 100 |  | 5.4 |  |  | 
COc1ccc(SC)c2c1C[C@H]1[C@@H](C2)OCCN1C (stereo in doubt; 15) [listing 2 of 2 here] |  | -40% |  | 23 | 6.19 | 
COc1ccc(SC)c2c1C[C@H]1[C@@H](C2)OCCN1C (stereo in doubt; 14) [listing 2 of 2 here] |  | -79% |  |  |  | E (Rattus norvegicus [13]): 76; pD2 (Rattus norvegicus [5]): 6.74
COc1ccc(SC)c2c1CC1C(CCCN1C)C2 (stereo in doubt; cis) [listing 2 of 2 here] |  |  | < 4 |  |  | 
COc1ccc(SC)c2c1CC1C(C2)OC(C)CN1C (centres undefined) | 67 |  |  |  |  | pD2 [1]: 5.83; pD2 (Rattus norvegicus [5]): <4
COc1ccc(SC)c2c1CC1C(CCCN1C)C2 (stereo in doubt; 33) [listing 2 of 2 here] |  | -87% |  | 85 | 7.36 | 
COc1ccc(SC)c2c1CC1C(CCCN1C)C2 (stereo in doubt; trans) |  | -79% |  | 72 | 6.92 | 
CCN1CCOC2Cc3c(SC)ccc(OC)c3CC21 (centres undefined) | 98 | -84% | 7.42 | 79 | 6.84 | 
CCSc1ccc(OC)c2c1CC1CCCN(C)C1C2 (stereo in doubt; 31) [listing 2 of 2 here] | 97 |  | 6.46 |  |  | 
